# Source: PubChem BioAssay
# In the library only some 4.5% were active in any assay of this set; here they are far more common.
# TAAR1 antagonist: antagonists of human TAAR1; 1.5% of 360,000 active; Q96RJ0; CHO RD-HGA16 TAAR1, Fluo-8 calcium fluorescence, antagonist; inhibition, % at 3 µM;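 active = inhibition above a per-plate cutoff, the mean inhibition of test compounds on that plate plus 3 SD, cut at about 49% in these data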;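 note: 0% = DMSO plus EC80 beta-PEA response and 100% = DMSO alone without agonist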
# Target sequence (Q96RJ0 whole entry, looked up): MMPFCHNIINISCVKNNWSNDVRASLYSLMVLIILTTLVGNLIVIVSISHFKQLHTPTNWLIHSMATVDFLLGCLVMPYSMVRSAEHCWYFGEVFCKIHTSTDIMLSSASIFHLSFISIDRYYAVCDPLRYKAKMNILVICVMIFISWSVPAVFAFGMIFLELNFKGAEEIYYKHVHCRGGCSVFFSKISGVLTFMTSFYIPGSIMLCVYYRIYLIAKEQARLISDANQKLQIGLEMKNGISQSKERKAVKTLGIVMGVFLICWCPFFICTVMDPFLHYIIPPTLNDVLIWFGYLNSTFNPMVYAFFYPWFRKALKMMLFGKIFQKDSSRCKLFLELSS
#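 Material: RD-HGA16 CHO cells with stable hTAAR1 and Gα16; Dosing: single nominal final test compound concentration of 3 µM; Schedule: seeding 17-24 h prior, 75-min 37 °C, 30-min RT dye loading; Detection: kinetic Fluo-8 calcium fluorescence measurement; Measure: % inhibition from peak post-agonist over basal fluorescence ratio; Benchmarks: vehicle and agonist controls.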
# OX1R antag-1: OX1R (human) antagonism. O43613. OX1R-expressing cells, FRET antagonist read-out. inhibition, % at 6.6 µM. 1.8% of 330,000 active. AID 485270; in the data active = inhibition mostly above about 38%, no sharp cut-off; inactive = mostly below about 40%;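 note: 0% = agonist challenge alone and 100% = reference antagonist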
# OX1R antag-2: blocks the human orexin 1 receptor; inhibition, % at 5 µM; 0.43% of 330,000 active; CHO/OX1R cells, Fluo-8 calcium fluorescence, orexin A; O43613; AID 434989;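 active = inhibition above its plate's threshold, mean inhibition of all tested compounds on the plate plus 3 SD, cut at about 37% in these data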;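 note: 0% = orexin A challenge wells and 100% = SB-334867-A antagonist wells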
# TAAR1 ag: agonists of human TAAR1; Q96RJ0; 0.99% of 360,000 active; CHO RD-HGA16 TAAR1, Fluo-8 calcium fluorescence; vehicle wells 0%, saturating PEA agonist 100%; activation, % at 3 µM; AID 624467;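 active = activation above the mean activation of all test compounds in the run plus 3 SD, cut at about 38% in these data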
#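 Assay system – CHO-derived RD-HGA16 cells with stable Gα16 and human TAAR1 · Compound dosing – one-point dosing at 3 µM (nominal) · Incubation – 17-24 h seeding, 75 min 37 °C dye, 30 min RT · Measured by – kinetic Fluo-8 calcium fluorescence · Control set – DMSO vehicle as 0%, PEA at EC100 as 100% · Repeats – single well for each compound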
# GPR7 antagonist: blocks human GPR7 receptor signaling | AID 1861 | GPR7-expressing cells, fluorescence antagonist assay | P48145 | inhibition, % at 4.4 µM | 1.1% of 290,000 active; in the data active = inhibition above about 16%, passing the limit was not always enough;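 note: cells stimulated with the agonist NPW; 0% = agonist with vehicle and 100% = vehicle without agonist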
# Target sequence (P48145 whole entry, looked up): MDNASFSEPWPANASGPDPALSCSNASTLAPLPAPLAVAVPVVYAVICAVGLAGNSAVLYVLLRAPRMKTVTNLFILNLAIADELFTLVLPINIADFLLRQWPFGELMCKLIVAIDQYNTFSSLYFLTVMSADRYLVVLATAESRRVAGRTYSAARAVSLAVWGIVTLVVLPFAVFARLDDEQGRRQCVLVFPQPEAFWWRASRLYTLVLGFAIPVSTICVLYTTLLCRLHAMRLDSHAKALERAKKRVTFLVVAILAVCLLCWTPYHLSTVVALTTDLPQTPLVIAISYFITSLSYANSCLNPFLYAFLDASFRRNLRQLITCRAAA
# CHO parental Ca: counter-screen for OX1R antagonists: effect in parental CHO cells; parental CHO-K1, ATP-induced calcium, Fluo-8 fluorescence; inhibition, % at 5.6 µM; AID 463079; 0.63% of 330,000 active;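 active = inhibition above that plate's mean sample inhibition plus 3 SD, cut at about 26% in these data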;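 note: 0% = ATP-challenged DMSO wells and 100% = DMSO wells without ATP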
#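 Assay system: untransfected parental CHO cell line. Also added: ATP agonist challenge. Dosing: one dose, 5.6 µM nominal. Measured by: Fluo-8 fluorescence. Read-out: % inhibition. Benchmarks: ATP wells versus no-ATP DMSO wells. Repeats: no replicates.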
# OX1R HTRF conf: confirmation of human orexin 1 receptor antagonists, HTRF format. shares compounds with OX1R antag-1. AID 492964. OX1R-expressing cells, HTRF antagonist assay. inhibition, % at 6.6 µM. 49% of 1,800 active; in the data active = inhibition above about 55%;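 note: CHO cells expressing OX1R stimulated with orexin A at about EC80; 0% = agonist challenge alone and 100% = reference antagonist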
# CHO-K1 HTRF cnt: counter-screen: parental CHO-K1 HTRF response; shares compounds with OX1R antag-1; parental CHO-K1 cells, HTRF counterscreen; inhibition, % at 6.6 µM; 48% of 1,800 active; in the data active = inhibition above about 17%;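 note: 0% = agonist challenge with vehicle and 100% = vehicle alone without agonist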
# An asterisk follows results filed as active; . = no result shown.
SMILES,TAAR1 antagonist,OX1R antag-1,OX1R antag-2,TAAR1 ag,GPR7 antagonist,CHO parental Ca,OX1R HTRF conf,CHO-K1 HTRF cnt
COC(=O)c1cc2c(c3c4cc(F)ccc4n(S(=O)(=O)c4ccc(OC)cc4)c13)C(=O)N(Cc1ccccc1OC)C2,3,.,.,2,.,.,.,.
COc1ccccc1NC1=C(N2CCCCC2)C(=O)c2ccccc2C1=O,.,79*,7,.,1,-19,27,31*
COc1ccc(N=Nc2nc3cc(Br)c(Br)cc3n2C)c(OC)c1,6,84*,27,10,-4,11,88*,19*
COc1cc(C(c2c(C)[nH][nH]c2=O)c2c(C)[nH][nH]c2=O)cc([N+](=O)[O-])c1O,-23,78*,-8,1,-5,-4,35,44*
COc1ccccc1N(CC(O)COc1ccc(C)cc1)S(=O)(=O)c1ccccc1 (stereo not drawn),4,78*,16,1,-6,-15,91*,-1
Fc1ccc(NC(=S)Nc2cccnc2)cc1,30,13,-17,6,-8,-4,.,.
O=C(Nc1ccc(O)c(-c2nc3ccccc3s2)c1)C1=COCCO1,29,88*,-5,2,-6,-11,46,15
Cc1c(=O)n(OCc2ccccc2)c2ccccc2[n+]1[O-],-15,103*,-27,11,-8,-18,52,25*
CCOC(=O)c1csc(-c2ccc(OC)c(OC)c2)n1,-5,17,-23,1,-10,-5,.,.
CCO/C(C)=N/n1c2nc3ccccc3nc2c2c(=O)n(C3CCCC3)c(C)nc21,12,100*,-34,8,-12,-11,20,36*
COc1ccc(N2C[C@@]3(O)CC[C@@H](O)[C@@H](OC)[C@@H]3[C@@]2(C)[C@H](O)CC=C(C)C)cc1,-7,.,.,0,.,.,.,.
O=C(CSc1cccc[n+]1[O-])Nc1c(Br)cc([N+](=O)[O-])cc1Br,-18,118*,-3,5,-2,-15,40,54*
O=C(/C=C(\Nc1cccc(F)c1)c1ccccc1)c1ccccc1,14,.,.,0,.,.,.,.
O=C(Nc1ccc2nn(-c3ccccc3)nc2c1)c1ccco1,18,95*,21,15,1,7,71*,7
COc1ccccc1-n1c(C)c(C(=O)O)c2cc(OC)c3ccccc3c21,-4,8,-10,1,-4,-6,.,.
Fc1ccc2nc(Nc3nc4c(F)cc(F)cc4s3)sc2c1,-5,21,-11,4,-9,11,.,.
N#Cc1nc(-c2ccc(OCc3ccc(Cl)cc3)cc2)oc1NCc1cccnc1,3,24,7,4,-2,-7,.,.
CCOC(=O)Nc1nn(-c2ccc(C)cc2)c(=O)c(C#N)c1C,-24,120*,4,2,-9,-5,58*,61*
CC1(C)CC(NS(=O)(=O)c2ccc(F)cc2)CC(C)(C)N1,-19,86*,-2,0,-2,-8,20,-2
Cn1nc(C(=O)NCc2ccc(F)cc2)c2c1-c1ccccc1S(=O)(=O)C2,13,15,-10,2,-13,22,.,.
Cc1cc[n+](C2=C([O-])c3ccccc3C(=O)/C2=N\S(=O)(=O)c2cccs2)cc1C,-17,106*,-17,4,3,-13,30,25*
COc1cccc(CN2CC(C(=O)NCCc3ccccc3C(F)(F)F)CCC2=O)c1 (stereo not drawn),3,10,-25,1,1,-25,.,.
O=C(NCc1ccco1)c1cc([N+](=O)[O-])cc([N+](=O)[O-])c1,2,118*,-4,3,-11,2,55*,69*
CCN(c1ccccc1)S(=O)(=O)c1ccc(C(=O)Nc2ccncc2)cc1,0,26,4,9,.,7,.,.
COc1ccc(CCNC(=O)c2cc3c(=O)n4ccccc4nc3n(CC3CCCO3)c2=N)cc1OC (stereo not drawn),4,82*,-35,1,12,-6,60*,77*
SMILES,TAAR1 antagonist,OX1R antag-1,OX1R antag-2,TAAR1 ag,GPR7 antagonist,CHO parental Ca,OX1R HTRF conf,CHO-K1 HTRF cnt
O=C(NCc1ccccc1CN1CCCC1)c1cc2cc(Cl)ccc2o1,2,2,-13,0,.,-12,.,.
Cc1ccc(S(=O)(=O)CCN2CCC(n3cccc3)CC2)cc1,-25,1,-21,1,-7,-5,.,.
CCC(NC(=O)c1ccc([N+](=O)[O-])cc1[N+](=O)[O-])c1ccccc1 (stereo not drawn),6,114*,-7,16,-5,-1,55*,50*
CN(C)C(=O)CN1c2cccc3cccc(c23)S1(=O)=O,-21,6,-22,5,2,-13,.,.
CN(CCO)c1cc(N2CCN(C(=O)c3ccco3)CC2)c2nonc2c1[N+](=O)[O-],-6,107*,2,0,12,3,43,48*
Fc1ccc2cnc(CCO[C@H]3CCCCO3)cc2c1,1,21,-116,1,.,-11,.,.
Cc1oc(-c2cccc(Cl)c2)nc1CS(=O)(=O)CC(=O)NCc1ccco1,-7,12,-4,1,-15,-26,.,.
O=S(=O)(c1ccc(SCCOc2ccc(Br)cc2)nc1)N1CCCC1,-2,-1,-13,11,.,-18,.,.
CC1CC(C)CN(S(=O)(=O)c2ccc(C(=O)NCc3ccc4c(c3)OCO4)cc2)C1 (stereo not drawn),15,3,-17,1,4,-6,.,.
O=C(Nc1cccc(Cl)c1)c1cc(N=Nc2ccc([N+](=O)[O-])cc2Cl)ccc1O,8,77*,21,4,4,14,57*,23*
O=[N+]([O-])c1ccc(-n2cccn2)c(-c2nn[nH]n2)c1,1,108*,-13,5,-8,-14,37,54*
CCN(CC(=O)Nc1sc2c(c1C#N)CCCC2)Cc1nc2ccccc2c(=O)[nH]1,28,83*,24,5,-11,-14,58*,0
CCn1c(C)c(C(=O)O)c2cc(OC)c3ccccc3c21,-1,99*,-29,-2,2,-12,89*,5
COC(=O)Cc1nnn2c1CC(OC)c1ccccc1-2 (stereo not drawn),-30,.,.,2,.,.,.,.
CC(=O)c1ccc(N2CCN(S(=O)(=O)c3ccc4c(c3)CCC(=O)N4)CC2)cc1,-14,.,.,6,.,.,.,.
CN(C)C1CN(Cc2cn(Cc3ccc(F)cc3)nn2)S(=O)(=O)C1 (stereo not drawn),11,.,.,1,.,.,.,.
C(=N\Nc1ccc2nncn2n1)/c1ccco1,-21,15,4,5,-10,2,.,.
CCn1c(SCc2nc(-c3cccs3)no2)nnc1-c1c[nH]c2ccccc12,50*,81*,10,18,14,-25,43,3
